M5 ag: agonists of human muscarinic M5 receptor (CHRM5); P08912; CHO-K1 hM5 cells, Fluo-8 calcium fluorescence; 0% DMSO wells, 100% maximal acetylcholine response; activation, % at 3 µM; hit rate 0.19% among 360,000; AID 624037;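 active = activation above the run's mean over test compounds plus 3 SD, cut at about 23% in these data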;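 also: signal is peak over basal fluorescence ratio across the kinetic read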
CHRM4 antagonist: CHRM4 antagonism in calcium assay; P08173; CHO-hM4 cells, ACh EC80, Fluo-8 calcium fluorescence; inhibition, % at 3 µM; hit rate 0.73% among 360,000; AID 624125;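 active = inhibition above its plate's cutoff, the mean inhibition of sample wells plus 3 SD, cut at about 27% in these data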
Target sequence (P08173 whole entry, looked up): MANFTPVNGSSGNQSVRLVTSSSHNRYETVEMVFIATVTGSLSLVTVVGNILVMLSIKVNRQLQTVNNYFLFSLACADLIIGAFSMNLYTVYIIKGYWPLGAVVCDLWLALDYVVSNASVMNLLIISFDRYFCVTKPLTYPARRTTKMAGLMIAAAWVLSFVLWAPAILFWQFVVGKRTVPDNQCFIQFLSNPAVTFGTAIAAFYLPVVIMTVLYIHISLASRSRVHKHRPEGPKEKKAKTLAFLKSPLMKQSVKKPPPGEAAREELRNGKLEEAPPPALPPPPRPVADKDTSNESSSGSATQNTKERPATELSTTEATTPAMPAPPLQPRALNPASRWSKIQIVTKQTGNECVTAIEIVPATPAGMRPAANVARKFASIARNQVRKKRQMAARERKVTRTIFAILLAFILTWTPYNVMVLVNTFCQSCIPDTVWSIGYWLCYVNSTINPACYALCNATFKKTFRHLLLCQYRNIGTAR
CHRM4 agonist: agonists of human muscarinic M4 receptor (CHRM4); P08173; CHO-K1 hM4/Gqi5, Fluo-8 calcium fluorescence; vehicle 0%, full acetylcholine response 100%; activation, % at 3 µM; hit rate 0.14% among 360,000; AID 624127;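 active = activation above the run mean over all test wells plus 3 SD, cut at about 32% in these data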;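 also: peak over basal fluorescence ratio per well then scaled between controls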
CHRM4 PAM: potentiates acetylcholine response at human M4 receptor. hit rate 0.4% among 360,000. P08173. activation, % at 3 µM. CHO-K1 hM4/Gqi5, Fluo-8 calcium fluorescence, ACh EC20; 0% = ACh EC20, 100% = maximal ACh;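 active = activation above its plate's cutoff, the mean activation of sample wells plus 3 SD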
M5 antag: CHRM5 antagonism in calcium assay; P08912; CHO-hM5 cells, Fluo-8 calcium fluorescence, ACh EC80; inhibition, % at 3 µM; hit rate 0.59% among 360,000; AID 624040;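 active = inhibition above a per-plate cutoff, the mean of that plate's test compounds plus 3 SD, cut at about 27% in these data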
M5 PAM: positive allosteric modulators of human muscarinic M5 receptor. P08912. CHO-K1 hM5, Fluo-8 calcium, ACh EC20 PAM; 0% = ACh EC20, 100% = ACh EC100. activation, % at 3 µM. hit rate 0.3% among 360,000. AID 624038;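 active = activation above the run cutoff, the mean activation of all test compounds plus 3 SD, cut at about 18% in these data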
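Test system: CHO-K1 hM5 cells / Doses: single-point, 3 µM nominal / Times: Post-acetylcholine fluorescence recording 140 s / Technique: Fluo-8 calcium fluorescence / Measure: Max/basal fluorescence ratio as % of EC20–EC100 ACh window / Benchmarks: low control EC20 acetylcholine (0%), high control EC100 acetylcholine (100%) / Replicates: one well per compound, no replicates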
Hits are given with their value; 0 = inactive. Rows were chosen to be rich in hits. Some 1.8% of all compounds tested hit in one or more screens of this group.

SMILES | M5 ag | CHRM4 antagonist | CHRM4 agonist | CHRM4 PAM | M5 antag | M5 PAM
CC1(C)O[C@@H]2C[C@H]3[C@@H]4CCC5=CC(=O)C=C[C@]5(C)[C@@]4(F)[C@@H](O)C[C@]3(C)[C@]2(C(=O)CO)O1 | 0 | 46 | 0 | 0 | 0 | 0
CCCCCC(C)NC(=O)CN1C(=O)NC(C)(c2ccc3ccccc3c2)C1=O (stereo not given) | 0 | 0 | 0 | 23.0 | 0 | 0
CC(C)(C)c1cc(NC(=O)c2ccc(OC3CCCC3)cc2)no1 | 0 | 0 | 0 | 0 | 0 | 0
O=[N+]([O-])c1ccc(Cl)cc1P(=O)(O)c1cc(Cl)ccc1[N+](=O)[O-] | 0 | 0 | 0 | 0 | 0 | 0
COC(=O)c1ccc(CN2CCC(Oc3ccc(C(=O)N4CCCCC4)cc3)CC2)cc1 | 0 | 62 | 0 | 0 | 0 | 0
CS(=O)(=O)c1cc(N2CCOCC2)ccc1CNC[C@H]1O[C@@H](n2cnc3c(=O)[nH]c(N)nc32)[C@H](O)[C@@H]1O | 0 | 0 | 0 | 0 | 0 | 0
CCCNC(=O)C(Cc1cccc(Cl)c1)NC(=O)c1ccccc1 (stereo not given) | 0 | 0 | 0 | 0 | 0 | 0
C/C(=N\NC(=O)c1ccc2c(c1)OCO2)c1ccc(C(=O)O)s1 | 0 | 0 | 0 | 0 | 28.0 | 0
NC(=O)c1oc2ccccc2c1NC(=O)c1ccc(F)cc1 | 0 | 39.4 | 0 | 0 | 0 | 0
O=C(N/N=C/c1ccc(O)cc1)c1ccc(COc2cc(Cl)ccc2Cl)o1 | 35 | 0 | 0 | 0 | 0 | 0
S=C(Nc1ccccc1Cl)NC1CCN(Cc2ccccc2)CC1 | 0 | 0 | 0 | 0 | 0 | 0
Cn1c(=O)[nH]c(=O)c2c1nc(Br)n2CCCO | 0 | 0 | 0 | 0 | 0 | 22
OC[C@@H]1CN(Cc2ccc3c(c2)OCO3)C[C@H](n2cnc3c(NC4CC4)ncnc32)O1 | 0 | 0 | 0 | 0 | 0 | 0
O=C(CN1CCN(Cc2ccc(Cl)cc2)CC1)N1CCc2ccccc21 | 0 | 0 | 0 | 0 | 0 | 0
COc1ccccc1NC(=O)CSc1nccc(-c2ccco2)n1 | 0 | 0 | 0 | 0 | 0 | 0
O=S(=O)(Nc1ccc(F)cc1)c1ccc(S(=O)(=O)N2CCOCC2)cc1 | 27 | 0 | 0 | 0 | 0 | 0
CCCCNC(=O)C1(C)CCC(=O)N1CCc1c[nH]c2ccccc12 (stereo not given) | 0 | 0 | 0 | 0 | 0 | 0
COc1cccc(NC(=O)Cn2nnc(C(=O)NCc3ccc4c(c3)OCO4)c2N)c1 | 0 | 0 | 0 | 0 | 0 | 22
CCC(=O)OCCNc1cc(Sc2nc3ccccc3[nH]2)c2nonc2c1[N+](=O)[O-] | 0 | 54.2 | 0 | 0 | 0 | 0
CCOC(=O)CSc1nc(NC#N)nc(N(CC)CC)n1 | 0 | 0 | 0 | 0 | 0 | 18.7
COc1ccc(OC)c(C(=O)COC(=O)c2c(OC)cccc2OC)c1 | 0 | 0 | 0 | 0 | 0 | 0
O=C(NC(=S)NCc1cccnc1)c1cc(Br)ccc1Cl | 0 | 0 | 0 | 0 | 0 | 21.9
COc1ccc(NC(=O)N(C)C[C@H]2OCc3cnnn3CCCC(=O)N([C@@H](C)CO)C[C@H]2C)cc1 | 0 | 0 | 0 | 0 | 0 | 0
CCCCn1nnc(NC(=S)NC(=O)c2ccc(OCC)c([N+](=O)[O-])c2)n1 | 0 | 0 | 0 | 0 | 0 | 0
Cc1cccn2c(=O)c(C=O)c(N3CCCCC3)nc12 | 0 | 0 | 0 | 0 | 0 | 19.8
CCCn1cc(CN2CCCC(C(=O)c3cccc(OC(C)C)c3)C2)c(C)n1 (stereo not given) | 0 | 0 | 0 | 0 | 0 | 0
COC(=O)c1cc(NC(=S)NCc2ccc(Cl)cc2)cc(C(=O)OC)c1 | 0 | 0 | 0 | 0 | 29 | 0
COc1ccc(S(=O)(=O)N2CCOCC2)cc1NC(=O)c1cc2ccccc2o1 | 0 | 0 | 0 | 0 | 0 | 0
CN(Cc1ccc(F)cc1)S(=O)(=O)c1nnc(NC(=O)c2ccccc2Br)s1 | 0 | 0 | 0 | 0 | 0 | 0
CCCN1C(=O)/C(=C/c2ccc(OCC(=O)OCC)cc2)NC1=S | 0 | 0 | 0 | 0 | 0 | 0
